ALR H2O2 inh: human ALR oxidase inhibition via reduced H2O2 | P55789 | purified ALR, DTT oxidation, H2O2 HRP-luminol luminescence | inhibition, % (no concentration beside the values) | actives 3.8% (n = 290,000) | AID 485317;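 active = mean replicate inhibition above about 79%, with every replicate also reaching it, limit read from the data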
Target sequence (P55789 whole entry, looked up): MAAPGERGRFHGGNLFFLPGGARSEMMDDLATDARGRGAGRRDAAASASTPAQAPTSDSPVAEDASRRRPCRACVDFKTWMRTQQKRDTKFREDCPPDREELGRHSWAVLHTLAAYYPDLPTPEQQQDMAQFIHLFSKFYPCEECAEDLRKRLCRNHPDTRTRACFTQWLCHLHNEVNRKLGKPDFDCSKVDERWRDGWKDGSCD
CAL PDZ FP-1: blocks peptide binding to human CAL PDZ domain | actives 0.02% (n = 330,000) | inhibition, % at 20 µM | Q9HD26 | AID 504414 | purified CAL PDZ, TMR-peptide fluorescence polarization, 1 h;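 active = highest replicate inhibition of at least 40%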
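Material: tagged CAL PDZ protein CerCALP, purified; buffer or medium: sodium phosphate/NaCl buffer pH 7.4 with TCEP, IgG, Thesit; also added: fluorescent TMR peptide probe; schedule: 1 h incubation at room temperature before polarization reading; technique: fluorescence polarization from S- and P-plane intensities, G-factor corrected; control set: unlabelled peptide and DMSO controls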
Dyrk1A ADPGlo: Dyrk1A (rat) kinase inhibition | Q63470 | ADP-Glo luminescence, NFATc1 peptide | inhibition, % at 12.5 µM | actives 0.43% (n = 310,000); in the data active = inhibition above about 50%
Rtt109 HAT inh: C. albicans Rtt109 histone acetyltransferase inhibition | Q5AAJ8 | purified Rtt109/Vps75, ThioGlo CoA-SH fluorescence, 4 h | inhibition, % at 34.9 µM | actives 0.16% (n = 330,000) | AID 540336;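 active = inhibition of at least 50% in every replicate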
Target sequence (Q5AAJ8 whole entry, looked up): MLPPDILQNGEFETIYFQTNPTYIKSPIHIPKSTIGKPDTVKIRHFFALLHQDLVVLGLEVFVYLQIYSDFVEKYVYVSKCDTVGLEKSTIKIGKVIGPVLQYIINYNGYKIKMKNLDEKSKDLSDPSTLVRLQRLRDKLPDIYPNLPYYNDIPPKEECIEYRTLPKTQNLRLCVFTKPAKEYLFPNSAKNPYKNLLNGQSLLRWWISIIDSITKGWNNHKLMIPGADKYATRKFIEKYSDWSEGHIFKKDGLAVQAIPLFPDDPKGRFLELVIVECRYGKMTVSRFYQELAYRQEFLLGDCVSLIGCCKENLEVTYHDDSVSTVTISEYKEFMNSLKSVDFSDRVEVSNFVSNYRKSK
CAL PDZ FP-2: CAL PDZ (human) peptide binding inhibition; Q9HD26; purified CAL PDZ, TMR-peptide fluorescence polarization, 1 h; inhibition, % at 24.9 µM; actives 0.92% (n = 300,000);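 active = mean inhibition of at least 30% with at least half of replicates also reaching 30%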
A number is an active result. A selection: hits, their analogues and other compounds. The true share with any hit is near 4.3%.

Results for Cc1ccc(NC(=O)CC2SC(=O)N(c3ccccc3)C2=O)cc1 (stereo not drawn) ?
ALR H2O2 inh: 98; CAL PDZ FP-1: inactive; Dyrk1A ADPGlo: inactive; Rtt109 HAT inh: inactive; CAL PDZ FP-2: inactive

How did CCN1CCN(c2ccc(S(=O)(=O)N3CCCCC3)cc2NC(=O)CC(C)c2ccccc2)CC1 (stereo not drawn) do in these assays?
ALR H2O2 inh: inactive; CAL PDZ FP-1: inactive; Dyrk1A ADPGlo: inactive; Rtt109 HAT inh: inactive; CAL PDZ FP-2: inactive

How did CC1Cc2ccccc2N1C(=O)COC(=O)c1ccc(O)cc1 (stereo not drawn) do in these assays?
CAL PDZ FP-1: inactive; Rtt109 HAT inh: 51.6; CAL PDZ FP-2: inactive

How did Cc1cc(C)cc(C(=O)Nc2nc3ccccc3[nH]2)c1 do in these assays?
ALR H2O2 inh: inactive; CAL PDZ FP-1: inactive; Dyrk1A ADPGlo: inactive; Rtt109 HAT inh: inactive; CAL PDZ FP-2: inactive

What do the screens show for `O=C1NC2(CCCCC2)Cc2ccccc21`?
ALR H2O2 inh: inactive; CAL PDZ FP-1: inactive; Dyrk1A ADPGlo: inactive; CAL PDZ FP-2: inactive

How did COCCNC(=O)c1cc2c(-c3ccc(Cl)cc3)nn(C)c2s1 do in these assays?
ALR H2O2 inh: 92.1; CAL PDZ FP-1: inactive; Dyrk1A ADPGlo: inactive; Rtt109 HAT inh: inactive; CAL PDZ FP-2: inactive

What do the screens show for `Fc1ccc2c(c1)C1OCCCC1C(c1ccccc1)N2` (stereo not drawn)?
ALR H2O2 inh: 88; CAL PDZ FP-1: inactive; Dyrk1A ADPGlo: inactive; Rtt109 HAT inh: inactive; CAL PDZ FP-2: inactive

What do the screens show for `COc1ccc(C2=CSC3=NCCN23)cc1F`?
ALR H2O2 inh: 85; CAL PDZ FP-1: inactive; Dyrk1A ADPGlo: inactive; Rtt109 HAT inh: inactive; CAL PDZ FP-2: inactive

Results for C#CCN1c2ccccc2Sc2cccnc21 ?
ALR H2O2 inh: inactive; CAL PDZ FP-1: inactive; Dyrk1A ADPGlo: inactive; CAL PDZ FP-2: inactive

How did CC(C)(C)c1csc(NC(=O)c2ccccc2O)n1 do in these assays?
ALR H2O2 inh: 81; CAL PDZ FP-1: inactive; Dyrk1A ADPGlo: inactive; Rtt109 HAT inh: inactive; CAL PDZ FP-2: inactive

How did Cn1c(NCc2cccnc2)nc2c1c(=O)n(Cc1ccccc1F)c(=O)n2C do in these assays?
ALR H2O2 inh: inactive; CAL PDZ FP-1: inactive; Dyrk1A ADPGlo: inactive; Rtt109 HAT inh: inactive; CAL PDZ FP-2: active

What do the screens show for `COc1ccc(NC(=O)CCNS(=O)(=O)c2ccc3c(c2)CC(C)N3C(=O)C2CC2)cc1` (stereo not drawn)?
ALR H2O2 inh: inactive; CAL PDZ FP-1: inactive; Dyrk1A ADPGlo: inactive; Rtt109 HAT inh: inactive; CAL PDZ FP-2: 33.8

How did C#CCOCCOCCOCCNc1nc(N2CCN(C(=O)[C@H](CCC(=O)O)n3cc(CN)nn3)CC2)nc(N2CCN(C(=O)[C@H](CCCN=C(N)N)n3cc(C(N)[C@@H](C)CC)nn3)CC2)n1 (stereo partly drawn) do in these assays?
CAL PDZ FP-1: inactive; Rtt109 HAT inh: inactive; CAL PDZ FP-2: inactive

What do the screens show for `O=C1NCCC/C1=N\Nc1ccc(Br)cc1`?
ALR H2O2 inh: 99.0; CAL PDZ FP-1: inactive; Rtt109 HAT inh: inactive; CAL PDZ FP-2: inactive

Results for Cc1cc(C)cc(N(CC(=O)NCc2ccco2)S(=O)(=O)c2c(C)noc2C)c1 ?
ALR H2O2 inh: 86; CAL PDZ FP-1: inactive; Dyrk1A ADPGlo: inactive; Rtt109 HAT inh: inactive

How did CCN(CC(=O)Nc1ccc2c(c1)OCCO2)C(=O)c1ccc([N+](=O)[O-])s1 do in these assays?
CAL PDZ FP-1: inactive; Dyrk1A ADPGlo: inactive; Rtt109 HAT inh: inactive

How did O=C(CCCc1ccccn1)c1ccc(-c2ccccc2)cc1 do in these assays?
CAL PDZ FP-1: inactive; Rtt109 HAT inh: inactive

How did CS(=O)(=O)N(CC(=O)Nc1ccccc1C(=O)N1CCCC1)c1ccc2c(c1)OCO2 do in these assays?
ALR H2O2 inh: inactive; CAL PDZ FP-1: inactive; Dyrk1A ADPGlo: inactive; Rtt109 HAT inh: inactive; CAL PDZ FP-2: inactive

What do the screens show for `CCn1c(SCC(=O)Nc2cccc(OC)c2)nc2ccccc2c1=O`?
ALR H2O2 inh: inactive; CAL PDZ FP-1: inactive; Dyrk1A ADPGlo: inactive; Rtt109 HAT inh: inactive; CAL PDZ FP-2: inactive

What do the screens show for `CC(=O)C1C=CC(C)(C(=O)O)C2C=C(C)C(=O)C(C)(O)C12` (stereo not drawn)?
CAL PDZ FP-1: inactive; Dyrk1A ADPGlo: inactive; Rtt109 HAT inh: inactive; CAL PDZ FP-2: inactive

How did N#C/C(=C/Nc1ccccc1F)S(=O)(=O)c1ccc(Cl)cc1 do in these assays?
ALR H2O2 inh: inactive; CAL PDZ FP-1: inactive; Dyrk1A ADPGlo: inactive; CAL PDZ FP-2: inactive

How did O=C1CCCC(=O)C1=Cc1c[nH]c2ccccc12 do in these assays?
ALR H2O2 inh: inactive; CAL PDZ FP-1: inactive; Dyrk1A ADPGlo: inactive; Rtt109 HAT inh: inactive; CAL PDZ FP-2: 70

How did CSc1ncccc1C(=O)Nc1ccc2c(c1)OCCO2 do in these assays?
ALR H2O2 inh: inactive; CAL PDZ FP-1: inactive; Rtt109 HAT inh: inactive; CAL PDZ FP-2: inactive

Results for Cc1c(-c2ccccc2)sc(N)c1C(=O)N1CCOCC1 ?
ALR H2O2 inh: 99; CAL PDZ FP-1: inactive; Dyrk1A ADPGlo: inactive; Rtt109 HAT inh: inactive; CAL PDZ FP-2: inactive

How did O=C(CCNc1cccc(Cl)c1)c1ccco1 do in these assays?
ALR H2O2 inh: 97; CAL PDZ FP-1: inactive; Dyrk1A ADPGlo: inactive; Rtt109 HAT inh: inactive

How did COc1cc(/C=C(\C#N)c2ccccn2)cc(OC)c1O do in these assays?
ALR H2O2 inh: 98; CAL PDZ FP-1: inactive; Dyrk1A ADPGlo: inactive; Rtt109 HAT inh: inactive; CAL PDZ FP-2: inactive

What do the screens show for `CCOC(=O)/C(Sc1nc(-c2ccccc2)cc(-c2ccccc2)c1C#N)=C(\C)O`?
ALR H2O2 inh: inactive; CAL PDZ FP-1: inactive; Dyrk1A ADPGlo: inactive; Rtt109 HAT inh: inactive; CAL PDZ FP-2: inactive

Results for O=C(COC(=O)Cc1ccc(Br)cc1)NCc1ccc(F)cc1 ?
ALR H2O2 inh: inactive; CAL PDZ FP-1: inactive; Dyrk1A ADPGlo: inactive; Rtt109 HAT inh: inactive; CAL PDZ FP-2: inactive

What do the screens show for `Cc1ccc(S(=O)(=O)NNC(=S)NC(=O)c2ccc([N+](=O)[O-])cc2)cc1`?
ALR H2O2 inh: 93.0; CAL PDZ FP-1: inactive; Dyrk1A ADPGlo: inactive; Rtt109 HAT inh: inactive; CAL PDZ FP-2: inactive

Results for Cc1ccc(S(=O)(=O)Cc2ccc(C(=O)N3CCc4ccccc4C3)o2)cc1 ?
ALR H2O2 inh: inactive; CAL PDZ FP-1: inactive; Dyrk1A ADPGlo: inactive; Rtt109 HAT inh: inactive; CAL PDZ FP-2: inactive

How did O=C(CSCC(=O)N1CCCCC1)Nc1nc(-c2cccs2)cs1 do in these assays?
ALR H2O2 inh: 96.0; CAL PDZ FP-1: inactive; Dyrk1A ADPGlo: inactive; Rtt109 HAT inh: inactive

How did O=C(NNc1ccccc1[N+](=O)[O-])Nc1ccc(Cl)c(Cl)c1 do in these assays?
ALR H2O2 inh: inactive; CAL PDZ FP-1: inactive; Dyrk1A ADPGlo: inactive; Rtt109 HAT inh: inactive; CAL PDZ FP-2: inactive

How did COc1ccc(/C=N/Nc2nc(N3CCCC3)nc(N3CCCC3)n2)cc1O do in these assays?
ALR H2O2 inh: 99; CAL PDZ FP-1: inactive; Dyrk1A ADPGlo: inactive; Rtt109 HAT inh: inactive; CAL PDZ FP-2: inactive

What do the screens show for `CCn1c(-c2ccccc2)c[nH]c1=S`?
ALR H2O2 inh: 99; CAL PDZ FP-1: inactive; Dyrk1A ADPGlo: inactive; Rtt109 HAT inh: inactive; CAL PDZ FP-2: inactive

What do the screens show for `CN(Cc1n[nH]c(=S)n1C)S(=O)(=O)c1ccccc1`?
ALR H2O2 inh: 85.0; CAL PDZ FP-1: inactive; Dyrk1A ADPGlo: inactive; CAL PDZ FP-2: inactive

What do the screens show for `O=C(NNc1c2ccccc2nc2ccccc12)c1ccc(O)cc1`?
ALR H2O2 inh: 99; CAL PDZ FP-1: inactive; Dyrk1A ADPGlo: inactive; Rtt109 HAT inh: inactive; CAL PDZ FP-2: inactive

Assay outcomes (PubChem)
